Measurements as given in ChEMBL document CHEMBL5236592, “Induction of Ferroptosis in Glioblastoma and Ovarian Cancers by a New Pyrrole Tubulin Assembly Inhibitor” (J Med Chem, 2022).

Biological target: Tubulin (Homo sapiens) (UniProt P68371+Q9H4B7+P0DPH7+P68366+Q13509+Q71U36+P04350+Q3ZCM7+P07437+P68363+Q9BQE3+Q6PEY2+Q13885+Q9BVA1+Q9BUF5)
Test: Inhibition of [3H]colchicine binding to tubulin (unknown origin) at 1 uM incubated for 10 mins relative to control
Type: protein-complex assay
Outline: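 Tubulin at 1.0 μM mixed with 5.0 μM [3H]colchicine and inhibitor at 1.0 μM, incubated 10 min at 37 °C.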

inhibition [%]	Structure (SMILES)
69	COc1cc(C(=O)c2cn(-c3ccccn3)cc2-c2ccccc2)cc(OC)c1OC
66	COc1cc(C(=O)c2cn(-c3ccccn3)cc2-c2ccco2)cc(OC)c1OC
